In brackets after ≈: the same amount, converted by molar mass. Activity calls are given as the source filed them. No cut-off for these calls is given here.
What was measured:
[1] = Inhibition of bacterial ImiS expressed in Escherichia coli BL21 (DE3) using imipenem as substrate preincubated for 3 hrs with enzyme followed by substrate addition by spectrometry analysis; set-up: species or system Bacteria
Method in brief: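 Purified ImiS preincubated 3 h with inhibitor (six concentrations, 0.01–20 μM; DMSO below 0.5%) in 30 mM Tris pH 7.0, 25 °C; imipenem 40 μM. Hydrolysis read at 300 nm, rates in triplicate. IC50 from linear fit of mean percent inhibition against inhibitor concentration.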

Bacteria [2] = assay: Inhibition of bacterial ImiS expressed in Escherichia coli BL21 (DE3) at 20 uM using imipenem as substrate by spectrometry analysis relative to control
Method in brief: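 Purified ImiS with imipenem (40 μM) in 30 mM Tris pH 7.0; inhibitor at 20 μM, DMSO below 0.5%. Hydrolysis followed at 300 nm by UV-vis; initial rates in triplicate, averaged. Percent inhibition = activity without inhibitor (100%) minus residual activity.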

Bacteria [3] = assay: Inhibition of bacterial L1 expressed in Escherichia coli BL21 (DE3) at 20 uM using cefazolin as substrate by spectrometry analysis relative to control
Method in brief: (§1)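 Purified L1 or NDM-1; cefazolin (40 μM) substrate, hydrolysis monitored at 262 nm by UV-vis. Inhibitor at 20 μM. Initial rates with and without inhibitor measured in triplicate and averaged; percent inhibition = uninhibited activity (100%) minus residual activity.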

Bacteria [4] = assay: Inhibition of bacterial NDM-1 expressed in Escherichia coli BL21 (DE3) at 20 uM using cefazolin as substrate by spectrometry analysis relative to control; method in brief: as §1
Bacteria [5] = assay: Inhibition of beta-lactamase ImiS (unknown origin) in expressed Escherichia coli BL21 (DE3) assessed as potentiation of imipenem induced antibacterial activity by measuring imipenem MIC at 64 ug/ml incubated for 16 hrs by CLSI broth microdilution method (reference value: 16 ug/ml); settings: dose 64.0 µg/ml
Method in brief: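 E. coli BL21 (DE3) carrying pET26b-ImiS grown in MH broth to OD600 0.5, diluted to 1 × 10^5 CFU mL–1. CLSI broth dilution; imipenem serially diluted, inhibitor at 64 μg mL–1 stock.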

Bacteria [6] = assay: Inhibition of beta-lactamase ImiS (unknown origin) expressed in Escherichia coli BL21 (DE3) assessed as potentiation of meropenem induced antibacterial activity by measuring meropenem MIC at 64 ug/ml incubated for 16 hrs by CLSI broth microdilution method (reference value: 64 ug/ml); settings: dose 64.0 µg/ml
[7] = Cytotoxicity against mouse L929 cells assessed as cell viability up to 200 uM measured after 48 hrs by MTT assay; type: cell-based; settings: read-out: Activity
Bacteria [8] = assay: Inhibition of bacterial ImiS expressed in Escherichia coli BL21 (DE3) at 10 uM using imipenem as substrate by spectrometry analysis relative to control
Method in brief: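 Time and concentration dependence: ImiS incubated with inhibitor at 0.5, 1 or 5 μM over varying times, or over 0.01–10 μM for the inhibition curve; residual activity against imipenem measured spectrophotometrically at 300 nm in 30 mM Tris pH 7.0.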

Bacteria [9] = assay: Inhibition of bacterial ImiS expressed in Escherichia coli BL21 (DE3) by measuring hydrolysis of imipenem using imipenem as substrate preincubated for 3 hrs with enzyme followed by substrate addition by isothermal titration calorimetric method; settings: dose microM 0.1-10, time 3.0 hrs
Method in brief: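 ITC, single-injection mode, 25 °C, 30 mM Tris with 0.5% DMSO. ImiS (100 nM) preincubated 3 h with inhibitor (0–10 μM), then one 38 μL injection of imipenem (0.5 mM); stirring 750 rpm. Heat flow (dq/dt) recorded every 1 s until return to baseline.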

[10] = Mixed type inhibition of bacterial ImiS using varying levels of imipenem as substrate assessed as hydrolysis by Line weaver Burk plot analysis; set-up: species or system Bacteria
Method in brief: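 Initial imipenem hydrolysis rates by ImiS at 20, 40, 60, 80 and 100 μM substrate, inhibitor at 0, 1, 5 and 10 μM; 300 nm read-out, triplicate. Mode assigned from Lineweaver–Burk plots; Ki from fits of initial velocity against substrate concentration at each inhibitor level.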

Mus musculus [11] = assay: In vivo antibacterial activity against Escherichia coli BL21 (DE3) expressing ImiS infected in Kunming mouse assessed as reduction in bacterial load spleen at 10 mg/kg, ip administered after 2 hrs post infection and measured after 24 hrs; type: functional, organism-based
Method in brief: (§2)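 Kunming mice (male and female, 20 ± 2 g), six per group, infected ip with 200 μL E. coli BL21 (DE3)-ImiS suspension (OD600 = 1.0). At 2 h, single ip dose: PBS, meropenem 10 mg kg–1, inhibitor 10 mg kg–1, or meropenem plus inhibitor (each 10 mg kg–1). Euthanized 24 h post-infection; 0.1 g spleen and liver homogenized in 1 mL PBS, serially diluted, plated on LB agar for cfu.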

Mus musculus [12] = assay: In vivo inhibition of beta-lactamase ImiS (unknown origin) expressed in Escherichia coli BL21 (DE3) infected in Kunming mouse assessed as potentiation of meropenem-induced reduction in bacterial load in spleen at 10 mg/kg, ip administered after 2 hrs post infection and measured after 24 hrs; type: functional, organism-based; method in brief: as §2
Mus musculus [13] = assay: In vivo inhibition of beta-lactamase ImiS (unknown origin) expressed in Escherichia coli BL21 (DE3) infected in Kunming mouse assessed as potentiation of meropenem-induced reduction in bacterial load in liver at 10 mg/kg, ip administered after 2 hrs post infection and measured after 24 hrs; type: functional, organism-based; method in brief: as §2
Escherichia coli [14] = assay: In vivo antibacterial activity against Escherichia coli BL21(DE3) expressing ImiS infected in Kunming mouse assessed as reduction in bacterial load liver at 10 mg/kg, ip administered after 2 hrs post infection and measured after 24 hrs; type: functional, organism-based; method in brief: as §2
Escherichia coli [15] = assay: Antibacterial activity against Escherichia coli BL21 (DE3) assessed as inhibition of bacterial growth incubated for 16 hrs by CLSI broth microdilution method; type: functional

SMILES | IC50 [1] | inhibition (Bacteria [2]) | inhibition (Bacteria [3]) | inhibition (Bacteria [4]) | MIC (Bacteria [5]) | MIC (Bacteria [6]) | viability at 48 h [7] | inhibition (Bacteria [8]) | inhibition (Bacteria [9]) | Ki [10] | Activity (Mus musculus [11]) | inhibition (Mus musculus [12]) | inhibition (Mus musculus [13]) | Activity (Escherichia coli [14]) | MIC (Escherichia coli [15])
CC(C)(C)c1ccc(C(=O)Nc2ccc(S(N)(=O)=O)cc2)cc1 | 3.3 µM | > 70% | < 20% | < 20% | 8 µg/mL | 32 µg/mL |  |  |  |  |  |  |  |  | 
NS(=O)(=O)c1ccc(NC(=O)c2ccc(Cl)cc2)cc1 | 5.1 µM | > 70% | < 20% | < 20% | 8 µg/mL | 32 µg/mL | > 80% |  |  |  |  |  |  |  | 
NS(=O)(=O)c1cccc(NC(=O)c2ccc(C(F)(F)F)cc2)c1 | 0.31 µM | > 70% | < 20% | < 20% | 4 µg/mL | 16 µg/mL |  |  |  |  |  |  |  |  | 
NS(=O)(=O)c1ccc(NC(=O)c2cccc([N+](=O)[O-])c2)cc1 | 4.8 µM | > 70% | < 20% | < 20% | 8 µg/mL | 32 µg/mL |  |  |  |  |  |  |  |  | 
NS(=O)(=O)c1ccc(NC(=O)c2cccc(Br)c2)cc1 | 2.7 µM | > 70% | < 20% | < 20% | 8 µg/mL | 32 µg/mL |  |  |  |  |  |  |  |  | 
NS(=O)(=O)c1cccc(NC(=O)CCc2ccccc2)c1 | 0.16 µM | > 70% | < 20% | < 20% | 4 µg/mL | 16 µg/mL |  |  |  |  |  |  |  |  | 
NS(=O)(=O)c1ccc(NC(=O)c2ccc(O)cc2)cc1 | 5.6 µM | > 70% | < 20% | < 20% | 8 µg/mL | 32 µg/mL |  |  |  |  |  |  |  |  | 
NS(=O)(=O)c1ccc(NC(=O)c2ccc(C(F)(F)F)cc2)cc1 | 9.3 µM | > 70% | < 20% | < 20% | 8 µg/mL | 32 µg/mL |  |  |  |  |  |  |  |  | 
NS(=O)(=O)c1cccc(NC(=O)c2ccccc2)c1 | 0.15 µM | > 70% | < 20% | < 20% | 4 µg/mL | 16 µg/mL |  |  |  |  |  |  |  |  | 
NS(=O)(=O)c1ccc(NC(=O)CC(c2ccccc2)c2ccccc2)cc1 | 4.1 µM | > 70% | < 20% | < 20% | 8 µg/mL | 32 µg/mL |  |  |  |  |  |  |  |  | 
NS(=O)(=O)c1ccc(NC(=O)CCc2ccccc2)cc1 | 3.5 µM | > 70% | < 20% | < 20% | 8 µg/mL | 32 µg/mL |  |  |  |  |  |  |  |  | 
CC(C)(C)c1ccc(C(=O)Nc2ccccc2S(N)(=O)=O)cc1 | 4.6 µM | > 70% | < 20% | < 20% | 8 µg/mL | 32 µg/mL | > 80% |  |  |  |  |  |  |  | 
NS(=O)(=O)c1ccc(NC(=O)c2ccccc2)cc1 | 7.5 µM | > 70% | < 20% | < 20% | 8 µg/mL | 32 µg/mL |  |  |  |  |  |  |  |  | 
NS(=O)(=O)c1cccc(NC(=O)c2cccc([N+](=O)[O-])c2)c1 | 0.86 µM | > 70% | < 20% | < 20% | 4 µg/mL | 16 µg/mL |  |  |  |  |  |  |  |  | 
NS(=O)(=O)c1cccc(NC(=O)c2ccc(Cl)cc2)c1 | 0.44 µM | > 70% | < 20% | < 20% | 4 µg/mL | 16 µg/mL | > 80% |  |  |  |  |  |  |  | 
NS(=O)(=O)c1ccccc1NC(=O)c1ccc(Cl)cc1 | 5.4 µM | > 70% | < 20% | < 20% | 8 µg/mL | 32 µg/mL |  |  |  |  |  |  |  |  | 
COC(=O)c1ccc(C(=O)Nc2cccc(S(N)(=O)=O)c2)cc1 | 0.11 µM | 95% | < 20% | < 20% | 4 µg/mL | 16 µg/mL | > 80% | 92% | Dose-dependent effect | 0.55 µM | inactive | Active | Active | inactive | 
CC(C)(C)c1ccc(C(=O)Nc2cccc(S(N)(=O)=O)c2)cc1 | 0.23 µM | > 70% | < 20% | < 20% | 4 µg/mL | 16 µg/mL |  |  |  |  |  |  |  |  | 
C[C@@H](O)[C@H]1C(=O)N2C(C(=O)O)=C(SCCNC=N)C[C@H]12 [IMIPENEM ANHYDROUS] |  |  |  |  |  |  |  |  |  |  |  |  |  |  | 0.25 µg/mL (≈ 0.835 µM)
NS(=O)(=O)c1cccc(NC(=O)c2cccc(Br)c2)c1 | 0.14 µM | > 70% | < 20% | < 20% | 4 µg/mL | 16 µg/mL |  |  |  |  |  |  |  |  | 
CCN(CC)c1ccc2c(-c3ccccc3C(=O)Oc3ccc(S(N)(=O)=O)cc3)c3ccc(=[N+](CC)CC)cc-3oc2c1 | 6.8 µM |  |  |  | 8 µg/mL | 32 µg/mL |  |  |  |  |  |  |  |  | 
COC(=O)c1ccc(C(=O)Nc2ccc(S(N)(=O)=O)cc2)cc1 | 7.3 µM | > 70% | < 20% | < 20% | 8 µg/mL | 32 µg/mL |  |  |  | 8 µM |  |  |  |  | 

Reference: ChEMBL document CHEMBL4673174, “meta-Substituted benzenesulfonamide: a potent scaffold for the development of metallo-beta-lactamase ImiS inhibitors” (RSC Med Chem, 2020)
